Measurements taken from ChEMBL document CHEMBL4433246, “Synthesis and Optimization of Kv7 (KCNQ) Potassium Channel Agonists: The Role of Fluorines in Potency and Selectivity” (ACS Med Chem Lett, 2019).

Key:
[1] = molecular target: Voltage-gated potassium channel KCNQ3/KCNQ5 (Homo sapiens) (UniProt O43525+Q9NR82); experiment: Agonist activity at human Kv7.3/Kv7.5 expressed in HEK293 cells assessed as drug concentration that doubles the conductance at voltage leading to 15% channel activation at holding potential of at -80 mV by whole cell patch clamp electrophysiology assay; format: cell-based
In short: (§1)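 High-throughput automated electrophysiology on an IonWorks Barracuda platform using HEK293 cells expressing the human channel. Ten-point concentration–response curves were run. EC2x is the agonist concentration that doubles conductance at the voltage giving 15% channel activation. Values come from 2–5 individual assay determinations and are given as mean ± SD. The reference agonist was run in 6–431 repeats.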

[2] = molecular target: KCNQ4/KCNQ5 (Homo sapiens) (UniProt Q9NR82+P56696); experiment: Agonist activity at human Kv7.4/Kv7.5 expressed in HEK293 cells assessed as drug concentration that doubles the conductance at voltage leading to 15% channel activation at holding potential of at -80 mV by whole cell patch clamp electrophysiology assay; format: cell-based; in short: as §1
Homo sapiens = species on record: Homo sapiens; experiment: Selectivity index, ratio of EC2x for human Kv7.4/5 expressed in HEK293 cells to EC2x for EC2x for human Kv7.2/3 expressed in HEK293 cells; format: cell-based
In short: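 Selectivity index calculated as EC2x(Kv7.4/Kv7.5) divided by EC2x(Kv7.2/Kv7.3). Both EC2x values came from IonWorks Barracuda automated electrophysiology in HEK293 cells, using 10-point concentration curves and the doubled-conductance definition at 15% activation voltage.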

[3] = molecular target: T1, Potassium voltage-gated channel subfamily KQT member 4 (Homo sapiens) (UniProt P56696); experiment: Agonist activity at human Kv7.4 expressed in HEK293 cells assessed as drug concentration that doubles the conductance at voltage leading to 15% channel activation at holding potential of at -80 mV by whole cell patch clamp electrophysiology assay; format: cell-based; in short: as §1
T1 sequence (whole entry): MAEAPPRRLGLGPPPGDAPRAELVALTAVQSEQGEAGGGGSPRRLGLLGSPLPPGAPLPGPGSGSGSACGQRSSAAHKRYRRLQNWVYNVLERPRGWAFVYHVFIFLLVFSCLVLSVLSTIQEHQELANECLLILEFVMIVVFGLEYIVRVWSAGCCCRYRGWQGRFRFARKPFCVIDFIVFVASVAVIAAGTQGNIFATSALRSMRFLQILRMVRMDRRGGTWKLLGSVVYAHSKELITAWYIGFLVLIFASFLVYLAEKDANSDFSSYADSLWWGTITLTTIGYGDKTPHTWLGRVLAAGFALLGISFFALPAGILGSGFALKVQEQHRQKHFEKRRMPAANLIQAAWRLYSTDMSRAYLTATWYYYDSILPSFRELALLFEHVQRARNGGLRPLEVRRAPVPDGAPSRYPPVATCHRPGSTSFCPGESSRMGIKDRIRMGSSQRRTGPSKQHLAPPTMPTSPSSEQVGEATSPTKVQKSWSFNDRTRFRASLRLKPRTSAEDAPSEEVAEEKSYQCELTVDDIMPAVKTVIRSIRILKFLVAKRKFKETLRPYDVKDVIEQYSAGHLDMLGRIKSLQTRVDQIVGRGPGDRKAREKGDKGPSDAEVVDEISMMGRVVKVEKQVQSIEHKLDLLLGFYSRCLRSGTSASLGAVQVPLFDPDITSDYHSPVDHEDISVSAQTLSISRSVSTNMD

[4] = molecular target: Voltage-gated potassium channel, KQT; KCNQ2(Kv7.2)/KCNQ3(Kv7.3) (Homo sapiens) (UniProt O43526+O43525); experiment: Agonist activity at human Kv7.2/Kv7.3 expressed in HEK293 cells assessed as drug concentration that doubles the conductance at voltage leading to 15% channel activation at holding potential of at -80 mV by whole cell patch clamp electrophysiology assay; format: cell-based; in short: as §1
[5] = Half life in human liver microsomes; format: ADME, Microsome
In short: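 Stability was measured by incubation with pooled human liver microsomes. Half-life is reported in minutes.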

[6] = molecular target: Voltage-gated potassium channel, KQT; KCNQ2(Kv7.2)/KCNQ3(Kv7.3) (Homo sapiens, UniProt O43525+O43526); experiment: Agonist activity at human Kv7.2/Kv7.3 expressed in CHO cells at holding potential of at -85 mV by whole cell patch clamp electrophysiology assay; format: cell-based
Sequence of Voltage-gated potassium channel, KQT; KCNQ2(Kv7.2)/KCNQ3(Kv7.3) (O43526 whole entry): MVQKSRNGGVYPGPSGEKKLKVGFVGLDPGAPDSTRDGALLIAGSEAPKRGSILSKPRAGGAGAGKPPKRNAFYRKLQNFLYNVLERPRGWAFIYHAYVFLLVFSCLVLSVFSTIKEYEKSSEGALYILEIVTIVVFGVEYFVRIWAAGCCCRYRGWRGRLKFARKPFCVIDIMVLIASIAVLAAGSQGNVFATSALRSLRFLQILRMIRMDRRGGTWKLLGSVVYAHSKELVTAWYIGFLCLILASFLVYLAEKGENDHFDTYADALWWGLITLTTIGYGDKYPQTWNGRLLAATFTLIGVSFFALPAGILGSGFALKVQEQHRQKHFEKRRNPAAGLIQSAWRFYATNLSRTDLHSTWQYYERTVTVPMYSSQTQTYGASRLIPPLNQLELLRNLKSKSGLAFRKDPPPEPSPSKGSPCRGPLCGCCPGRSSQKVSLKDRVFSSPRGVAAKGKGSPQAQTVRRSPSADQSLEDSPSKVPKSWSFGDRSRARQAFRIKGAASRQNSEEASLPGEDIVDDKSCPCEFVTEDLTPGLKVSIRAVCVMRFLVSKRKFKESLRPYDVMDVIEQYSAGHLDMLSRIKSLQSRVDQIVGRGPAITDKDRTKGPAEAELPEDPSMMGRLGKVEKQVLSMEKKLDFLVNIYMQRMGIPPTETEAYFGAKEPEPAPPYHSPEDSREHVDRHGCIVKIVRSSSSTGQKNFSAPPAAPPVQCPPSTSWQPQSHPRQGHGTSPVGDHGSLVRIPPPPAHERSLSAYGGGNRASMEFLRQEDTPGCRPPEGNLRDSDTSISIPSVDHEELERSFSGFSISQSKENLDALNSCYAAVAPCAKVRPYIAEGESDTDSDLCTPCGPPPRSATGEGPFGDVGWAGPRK
Sequence of Voltage-gated potassium channel, KQT; KCNQ2(Kv7.2)/KCNQ3(Kv7.3) (O43525 whole entry): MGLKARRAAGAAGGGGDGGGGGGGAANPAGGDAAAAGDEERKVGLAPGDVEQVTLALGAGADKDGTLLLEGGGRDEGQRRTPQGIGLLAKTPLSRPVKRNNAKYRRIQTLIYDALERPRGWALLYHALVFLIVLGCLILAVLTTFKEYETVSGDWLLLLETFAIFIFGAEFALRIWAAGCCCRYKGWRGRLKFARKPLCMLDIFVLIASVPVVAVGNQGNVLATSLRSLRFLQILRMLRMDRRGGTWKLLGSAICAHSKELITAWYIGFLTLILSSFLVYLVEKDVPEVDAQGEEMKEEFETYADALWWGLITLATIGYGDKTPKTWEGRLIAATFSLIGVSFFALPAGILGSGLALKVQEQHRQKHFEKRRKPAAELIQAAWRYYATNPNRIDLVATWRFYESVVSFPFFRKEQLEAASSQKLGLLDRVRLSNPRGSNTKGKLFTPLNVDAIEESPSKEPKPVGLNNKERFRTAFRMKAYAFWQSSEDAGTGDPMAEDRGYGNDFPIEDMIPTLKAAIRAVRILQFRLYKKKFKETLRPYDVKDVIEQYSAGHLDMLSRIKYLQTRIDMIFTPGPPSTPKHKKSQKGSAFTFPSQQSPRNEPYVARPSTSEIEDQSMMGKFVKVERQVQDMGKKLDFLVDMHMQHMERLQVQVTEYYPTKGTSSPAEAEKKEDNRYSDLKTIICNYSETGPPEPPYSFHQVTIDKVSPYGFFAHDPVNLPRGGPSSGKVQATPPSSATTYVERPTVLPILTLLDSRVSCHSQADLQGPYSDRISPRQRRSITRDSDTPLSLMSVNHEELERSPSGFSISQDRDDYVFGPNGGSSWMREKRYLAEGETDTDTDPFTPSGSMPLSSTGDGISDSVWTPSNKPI

| SMILES | EC2 [1] | EC2 [2] | Selectivity Index (Homo sapiens) | EC2 [3] | EC2 [4] | half-life [5] | EC50 [6] |
| --- | --- | --- | --- | --- | --- | --- | --- |
| CCOC(=O)Nc1ccc(NCc2ccc(C(F)(F)F)c(C#N)n2)c(F)c1N | 1.3 µM | 2.33 µM | 1.5 | 2.17 µM | 1.6 µM | – | – |
| CCOC(=O)Nc1cc(F)c(NCc2ccc(C(F)(F)F)cc2)cc1N | > 10 µM | > 10 µM | > 7 | 4.65 µM | 1.26 µM | – | – |
| CCOC(=O)Nc1ccc(NCc2ccc(C(F)(F)F)cc2F)c(F)c1N | 0.34 µM | 0.3 µM | 1.7 | 0.11 µM | 0.18 µM | – | – |
| Nc1c(NC(=O)OC2CC2)cc(F)c(NCc2ncc(C(F)(F)F)cc2F)c1F | > 10 µM | > 10 µM | – | > 10 µM | > 10 µM | – | – |
| CCOC(=O)Nc1ccc(NCc2ccc(C(F)(F)F)nc2)c(F)c1N | 0.69 µM | 1.27 µM | 2.1 | 0.95 µM | 0.61 µM | 6.77 h | – |
| CCOC(=O)Nc1ccc(NCc2ccc(C(F)(F)F)cn2)c(F)c1N | 0.79 µM | 0.59 µM | 0.9 | 0.85 µM | 0.66 µM | – | – |
| Nc1c(F)c(NCc2ncc(C(F)(F)F)cc2F)cc(F)c1NC(=O)OC1CC1 | > 10 µM | > 10 µM | > 10 | > 10 µM | 1 µM | – | – |
| Nc1c(NC(=O)OC2CC2)ccc(NCc2ccc(C(F)(F)F)nc2)c1F | 0.69 µM | 1.36 µM | 1.9 | 1.13 µM | 0.71 µM | – | – |
| CC(C)OC(=O)Nc1ccc(NCc2ccc(C(F)(F)F)cc2)c(F)c1N | 0.16 µM | 4.98 µM | 31 | 0.19 µM | 0.16 µM | 7.52 h | – |
| CCOC(=O)Nc1ccc(NCc2ccc(F)cc2)c(F)c1N | – | – | – | – | – | – | 600 nM |
| Nc1c(F)c(NCc2ccc(C(F)(F)F)cc2F)c(F)c(F)c1NC(=O)OC1CC1 | > 10 µM | > 10 µM | – | > 10 µM | > 10 µM | – | – |
| CCOC(=O)Nc1ccc(NCc2ccc(F)cc2)nc1N | 1.58 µM | 3.5 µM | 1.8 | 5.62 µM | 2 µM | – | – |
| Nc1c(F)c(NCc2ccc(C(F)(F)F)cc2F)cc(F)c1NC(=O)OC1CC1 | > 10 µM | > 10 µM | > 7 | 0.55 µM | 1.47 µM | – | – |
| CCOC(=O)Nc1ccc(NCc2ccc(C(F)(F)F)cc2)c(F)c1N | 0.29 µM | 0.09 µM | 0.3 | 0.1 µM | 0.26 µM | 5.73 h | – |
| Nc1c(NC(=O)OC2CC2)ccc(NCc2ccc(C(F)(F)F)cc2F)c1F | 0.47 µM | 0.35 µM | 0.6 | 0.21 µM | 0.59 µM | – | – |
| CCOC(=O)Nc1cc(C(F)(F)F)c(NCc2ccc(C(F)(F)F)cc2)c(F)c1N | > 10 µM | > 10 µM | – | > 10 µM | > 10 µM | – | – |
| Nc1c(NC(=O)OC2CC2)cc(F)c(NCc2ccc(C(F)(F)F)cc2F)c1F | > 10 µM | > 10 µM | > 10 | > 10 µM | 0.93 µM | 1.27 h | – |
| Nc1c(NC(=O)OC2CC2)ccc(NCc2ccc(C(F)(F)F)cc2)c1F | 0.23 µM | 0.28 µM | 2.5 | 0.38 µM | 0.11 µM | – | – |
| Nc1c(NC(=O)OC2CC2)ccc(NCc2ccc(C(F)(F)F)cn2)c1F | 0.72 µM | 0.96 µM | 1.2 | 0.9 µM | 0.79 µM | – | – |
| CCOC(=O)Nc1ccc(NCc2ccc(F)cc2)cc1N [EZOGABINE] | 0.34 µM | – | – | – | 0.33 µM | 16.2 h | – |
| CCOC(=O)Nc1ccc(NCc2cccc(S(F)(F)(F)(F)F)c2)c(F)c1N | 0.21 µM | 0.65 µM | 1.8 | 0.65 µM | 0.36 µM | – | – |
| CCOC(=O)Nc1ccc(NCc2cccc(C(F)(F)F)c2)c(F)c1N | 0.2 µM | 0.66 µM | 4.7 | 0.4 µM | 0.14 µM | – | – |
| Nc1c(NC(=O)OC2CC2)ccc(NCc2ncc(C(F)(F)F)cc2F)c1F | > 10 µM | > 10 µM | > 7 | > 10 µM | 1.39 µM | – | – |
